The structures appear in SMILES notation. Activity calls are given as the source filed them. The calls are words filed in the database; no cut-off is given here.

From ChEMBL document CHEMBL4346761, “Microwave-Assisted Organic Synthesis, structure-activity relationship, kinetics and molecular docking studies of non-cytotoxic benzamide derivatives as selective butyrylcholinesterase inhibitors” (Bioorg Med Chem, 2019) come the findings set out here.

In data set [1] the target is T1, Cholinesterase (Equus caballus, UniProt P81908). Briefly: Uncompetitive inhibition of equine serum BChE using varying levels of […] chloride as substrate by Lineweaver-Burk plot analysis.
Data set [2] deals with T1, Cholinesterase. The data set is described as follows: (§1) Inhibition of equine serum BChE using […] chloride as substrate preincubated for 15 mins followed by substrate addition and measured after 15 mins under dark condition by Ellman's method. The method, boiled down:
(§2)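 Modified Ellman assay. Equine serum BChE (51.732 mU) was preincubated 15 min at 25 °C with test compound (dissolved in methanol) in 100 mM sodium phosphate buffer, pH 8.0. Butyrylthiocholine chloride (0.5 mM) was added for 15 min in the dark, then DTNB (0.5 mM) was added. Absorbance was read at 412 nm and mean IC50 values were derived.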
(Ellman's reagent forms a yellow product with free thiols.)

In data set [3] the target is Acetylcholinesterase (Electrophorus electricus) (UniProt O42275). Briefly: Inhibition of electric eel AChE using acetylthiocholine iodide as substrate preincubated for 15 mins followed by substrate addition and measured after 15 mins under dark condition by Ellman's method. The method, boiled down: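 Modified Ellman assay. Electric eel AChE (0.002 mU) was preincubated 15 min at 25 °C with test compound (dissolved in methanol) in 100 mM sodium phosphate buffer, pH 8.0. Acetylthiocholine iodide (0.5 mM) and DTNB were added. After 15 min in the dark, absorbance was read at 412 nm.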

Data set [4] has as its system NIH3T3. Briefly: Cytotoxicity against mouse 3T3 cells at 1 to 30 uM measured after 48 hrs by MTT assay relative to control. Type of data set: cell-based. The note with it: nih3t3, 48 h. The method, boiled down: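 MTT colorimetric read-out. Cells seeded at 3x10^5 in 100 µL medium and left 24 h to attach. Medium then replaced with fresh medium plus test compound (1 to 30 µM). Incubated 48 h at 37 °C, 5% CO2, 90% humidity. MTT added, 4 h incubation. Formazan dissolved in DMSO, absorbance read at 540 nm. IC50 values calculated.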
On the technique in general: Tetrazolium dyes change colour on reduction, which living cells bring about.

Data set [5] deals with Cholinesterase (Equus caballus) (UniProt P81908). Briefly: Inhibition of equine serum BChE using […] chloride as substrate preincubated for 15 mins followed by substrate addition and measured after 15 mins under dark condition by Ellman's method relative to control. The arrangement: concentration or dose not given beside the values. The method, boiled down: as §2

Data set [6] concerns NIH3T3. The data set is described as follows: Cytotoxicity against mouse 3T3 cells measured after 48 hrs by MTT assay relative to control. It counts as cell-based. The settings on record: nih3t3, 48 h. The method, boiled down: (§3)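 Cells seeded at 3x10^5 per well in medium and allowed to attach. After 24 h the medium was replaced with fresh medium plus test compound (1 to 30 µM). Plates were held 48 h at 37 °C, 5% CO2, 90% humidity. MTT was added for 4 h, formazan dissolved in DMSO, and absorbance read at 540 nm. IC50 values were calculated.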

Data set [7] deals with NIH3T3. The data set is described as follows: Cytotoxicity against mouse 3T3 cells measured after 48 hrs by MTT assay. Type of data set: cell-based. The settings on record: NIH3T3, 48 h. The method, boiled down: as §3
The target in data set [8] is T1, Cholinesterase. Briefly: Mixed inhibition of equine serum BChE using varying levels of […] chloride as substrate by Lineweaver-Burk plot analysis. The method, boiled down:
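Kinetics for BChE in the Ellman format with varied substrate. Inhibition mode was assigned from Lineweaver-Burk plots, secondary replots (slope vs inhibitor concentration) and Dixon plots. Apparent Km and Vmax were determined.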

Data set [9] has as its target Cholinesterase (Equus caballus) (UniProt P81908). Briefly: Potency index, ratio of donepezil IC50 to test compound IC50 for equine serum BChE.
Data set [10] shares this target. The description is as §1. The method, boiled down: as §2

Sequence of Acetylcholinesterase (Electrophorus electricus) (O42275 24-633 limits assumed): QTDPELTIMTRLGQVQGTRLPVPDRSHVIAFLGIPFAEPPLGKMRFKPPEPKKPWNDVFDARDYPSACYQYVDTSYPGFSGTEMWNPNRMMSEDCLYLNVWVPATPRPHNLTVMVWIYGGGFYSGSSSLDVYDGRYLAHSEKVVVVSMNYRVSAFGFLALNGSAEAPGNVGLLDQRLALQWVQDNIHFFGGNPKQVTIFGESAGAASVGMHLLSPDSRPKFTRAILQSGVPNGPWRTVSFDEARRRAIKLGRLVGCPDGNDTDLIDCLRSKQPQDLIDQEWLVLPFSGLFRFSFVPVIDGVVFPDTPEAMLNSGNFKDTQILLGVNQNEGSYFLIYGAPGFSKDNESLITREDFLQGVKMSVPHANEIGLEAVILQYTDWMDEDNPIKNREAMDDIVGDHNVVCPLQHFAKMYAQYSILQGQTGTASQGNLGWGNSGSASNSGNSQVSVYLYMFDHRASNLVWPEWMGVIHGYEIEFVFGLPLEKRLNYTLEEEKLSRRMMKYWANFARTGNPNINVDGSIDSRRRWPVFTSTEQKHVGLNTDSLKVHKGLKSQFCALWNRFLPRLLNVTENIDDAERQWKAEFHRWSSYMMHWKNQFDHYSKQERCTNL
T1 sequence (P81908 whole entry): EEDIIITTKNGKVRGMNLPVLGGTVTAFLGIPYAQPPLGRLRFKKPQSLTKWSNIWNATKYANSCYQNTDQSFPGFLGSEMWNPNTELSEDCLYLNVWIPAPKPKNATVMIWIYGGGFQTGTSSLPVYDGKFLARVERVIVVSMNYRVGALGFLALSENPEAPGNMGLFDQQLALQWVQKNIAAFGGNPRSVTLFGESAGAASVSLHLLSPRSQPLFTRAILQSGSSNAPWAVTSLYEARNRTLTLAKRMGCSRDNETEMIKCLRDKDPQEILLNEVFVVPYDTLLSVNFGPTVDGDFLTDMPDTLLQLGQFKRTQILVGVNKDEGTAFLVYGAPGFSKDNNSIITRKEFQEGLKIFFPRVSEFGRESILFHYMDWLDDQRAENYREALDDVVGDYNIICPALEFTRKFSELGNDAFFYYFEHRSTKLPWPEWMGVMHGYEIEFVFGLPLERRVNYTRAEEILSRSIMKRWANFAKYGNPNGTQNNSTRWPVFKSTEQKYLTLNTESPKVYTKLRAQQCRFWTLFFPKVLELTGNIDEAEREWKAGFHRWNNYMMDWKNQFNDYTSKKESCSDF
Sequence of Cholinesterase (Equus caballus) (P81908 whole entry): as above

A word on the Ki: it is a dissociation constant, usually derived from enzyme kinetics or from competition with a known ligand. In general, IC50 refers to the concentration at which inhibition is half-maximal. A word on the inhibition: it is the change of the read-out against control, counted positive when it falls. On Cholinesterase [1], `O=C(Nc1c(Cl)cccc1Cl)c1ccc(F)cc1F` gave a Ki of 27.6 µM. The same compound yielded an IC50 at Cholinesterase [2] of 18.7 µM. For the same compound, the inhibition entry in [3] was “inactive”. The compound also yielded an Activity in the data set with NIH3T3 [4] of 34%. The inhibition in data set [5] amounted to 80.7%.
On to `C[C@@H]1C[C@@H]([C@H](O)CC2CC(=O)NC(=O)C2)C(=O)[C@@H](C)C1` [CYCLOHEXIMIDE], for which the Activity in the data set on NIH3T3 [6] stood at 95%. Moreover, in the data set on NIH3T3 [7], the IC50 was 0.8 µM.
Take `O=C(Nc1c(Cl)cccc1Cl)c1c(F)cccc1F`: on Cholinesterase [1], the Ki came out at 5.6 µM. The compound also came in with an IC50 at Cholinesterase [2] of 12.6 µM. The inhibition result in data set [3] is “inactive”. In addition, the Activity with NIH3T3 [4] is reported as 34%. Further, the inhibition in data set [5] is 70.6%.
Regarding `O=C(Nc1c(Cl)cccc1Cl)c1ccccc1`, the Ki on Cholinesterase [8] amounted to 4.4 µM. For the same compound, the IC50 at Cholinesterase [2] stood at 1.3 µM. Further, in [3], the inhibition result is “inactive”. For the same compound, the Activity with NIH3T3 [4] was found to be 33%. The inhibition in [5] stood at 100%. In addition, the Ratio IC50 in data set [9] amounted to 10.
`O=C(Nc1c(Cl)cccc1Cl)c1ccccc1Br`: on Cholinesterase [1], the inhibition constant (Ki) came to 2.4 µM. Further, the IC50 at Cholinesterase [2] was 1.1 µM. Also, the inhibition entry in data set [3] is “inactive”. This compound displayed an Activity in the data set with NIH3T3 [4] of 41%. In addition, the inhibition in data set [5] is 88%.
Consider `O=C(Nc1c(Cl)cccc1Cl)c1ccc(F)cc1`, for which the Ki at Cholinesterase [8] stood at 9.9 µM. Further, the IC50 at Cholinesterase [2] amounted to 16.1 µM. Moreover, the inhibition entry in data set [3] is “inactive”. The Activity in the data set on NIH3T3 [4] was determined as 29%. Further, the inhibition in data set [5] came out at 86.5%.
For `COc1ccc(C(=O)Nc2c(Cl)cccc2Cl)cc1`, the Ki at Cholinesterase [8] was determined as 18 µM. On Cholinesterase [2], this compound had a 50% inhibitory concentration (IC50) of 11.3 µM. The inhibition result in data set [3] is “inactive”. The compound also showed an Activity in the data set with NIH3T3 [4] of 32%. Besides, the inhibition in data set [5] was 90.7%.
`CCOc1ccccc1C(=O)Nc1c(Cl)cccc1Cl`: on Cholinesterase [2], the half-inhibitory concentration (IC50) was determined as 6 µM. Also, the inhibition entry in data set [3] was “inactive”. In the data set with NIH3T3 [4], this compound gave an Activity of 15%. For the same compound, in data set [5], the inhibition was determined as 112%.
`O=C(Nc1c(Cl)cccc1Cl)c1cccc([N+](=O)[O-])c1`: the inhibition entry in [10] and in data set [3] was “inactive” throughout. The Activity with NIH3T3 [4] is reported as 41%.
On Cholinesterase [1], `COc1cc(C(=O)Nc2c(Cl)cccc2Cl)cc(OC)c1OC` registered an inhibition constant Ki of 23.5 µM. Also, the half-inhibitory concentration (IC50) at Cholinesterase [2] was determined as 20.8 µM. The inhibition result in data set [3] is “inactive”. Moreover, the Activity with NIH3T3 [4] is recorded as 48%. In addition, in data set [5], the inhibition amounted to 69.2%.
In turn, `COc1cccc(C(=O)Nc2c(Cl)cccc2Cl)c1` registered a Ki at Cholinesterase [8] of 13 µM. At Cholinesterase [2], this compound registered an IC50 of 5.5 µM. Moreover, the inhibition entry in data set [3] is “inactive”. Besides, the Activity in the data set on NIH3T3 [4] stood at 14.8%. Further, in data set [5], the inhibition was found to be 95.2%.
For `O=C(Nc1c(Cl)cccc1Cl)c1ccc(Br)cc1`, in that order: 2.6 µM, 0.8 µM, “inactive”, 49% and 84%.
`Cc1ccc(C(=O)Nc2c(Cl)cccc2Cl)cc1[N+](=O)[O-]` gave a concentration for half-maximal inhibition (IC50) at Cholinesterase [2] of 165 µM. For the same compound, the inhibition entry in data set [3] is “inactive”. For the same compound, in the data set on NIH3T3 [4], the Activity is recorded as 40%. The inhibition in data set [5] turned out to be 69.1%.
